Screening results: PubChem, several laboratories
PLCg1 inh: PLC-gamma1 (human) inhibition, primary screen; purified PLC-gamma1, fluorogenic substrate, fluorescence; inhibition, % at 12.2 µM; 0.84% of 370,000 active
NRP1-CendR mod: alters CendR peptide binding to human NRP-1 | FAM-RPARPAR peptide binding to NRP-1, fluorescence polarization | inhibition, % at 25 µM | 0.85% of 360,000 active;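 active = inhibition or corrected inhibition above about 18%, plus a signal ratio from 0.5 to 1.5, limit read from the data, passing the limit was not always enough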
DDE Tn7 FP inh: inhibitors of Tn7 peptide binding to human fibrin DD(E); FP displacement of FITC-Tn7 peptide from fibrin DD(E); 0% = median of compound wells per plate; inhibition, % at 8.3 µM; 0.13% of 370,000 active; AID 720508;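 active = inhibition above the mean of compounds falling within the control limits plus 3 SD of them, cut at about 14% in these data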;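 note: 0% = plate median of compound wells and 100% = 10 µM Aha-Tn7 peptide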
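System: human fibrin DD(E); quantity: Fibrin-DD(E) at 2 µM final; also added: fluorescent Tn7 probe at 0.1 µM; compound dosing: single nominal test concentration of 8.3 µM per compound; schedule: 10 min preincubation, 3 h with tracer, room temperature; detection: fluorescence polarization of the labelled Tn7 tracer; repeats: one replicate per compound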
PLC-beta3 inh: blocks human PLC-beta3 enzyme activity | Q01970 | Purified PLC-beta3, fluorogenic substrate, fluorescence | inhibition, % at 12.2 µM | 0.18% of 370,000 active | AID 720704; in the data active = inhibition above about 11%;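 note: 0% = median of compound wells on plate and 100% = full blocker control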
DDE Tn6 FP inh: disrupts Tn6 cyclic peptide binding to fibrin D-Dimer-E complex. Fibrin DD(E) TRITC-Tn6 fluorescence polarization displacement. inhibition, % at 8.3 µM. 0.21% of 370,000 active. AID 720509;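 active = inhibition above a per-campaign cutoff: mean of compounds within control limits plus 3 SD, cut at about 15% in these data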;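 note: 0% = median of all compound wells on the plate and 100% = blocking peptide control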
KLK7 zymogen act: proKLK7 (human) activation, primary screen. AID 652039. P49862. activation, % at 7 µM. purified proKLK7, EDANS-DABCYL substrate fluorescence; 100% is mature enzyme control, 0% vehicle. 0.9% of 370,000 active;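 active = activation above the mean of all tested compounds plus 3 SD, computed per campaign excluding outliers beyond control limits, cut at about 13% in these data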
PLCg1 ctr: PLC-gamma1 inhibition, counter-screen for PLC-beta3 hits; shares compounds with PLCg1 inh; purified PLC-gamma1, fluorogenic substrate, fluorescence; inhibition, % at 12.3 µM; 3.1% of 3,300 active; AID 743258
PLCbeta3 conf: human PLC-beta3 inhibition, confirmation. shares compounds with PLCg1 inh. purified PLC-beta3, fluorogenic substrate fluorescence. inhibition, % at 12.3 µM. 1% of 3,300 active; in the data active = inhibition above about 11%
* = called active by the depositor. Only some compounds are listed: those with a hit (about 3% of all), similar ones and a draw of the others. Cut-off read from the data, not from the text of the source, unless noted: active = inhibition above about 9.5%; inactive = the rest.

COc1ccc(-c2csc(N(CC3CCCO3)C(=O)c3ccc(C)cc3)n2)cc1 (configuration not stated) was read as PLCg1 inh 14.4*, NRP1-CendR mod 0.6, DDE Tn7 FP inh -1.3, PLC-beta3 inh 4.6, DDE Tn6 FP inh 3.4, KLK7 zymogen act 0.4, PLCg1 ctr -4.4 and PLCbeta3 conf -6.8.
Clc1ccc(CN2CCN(c3ncc(Cc4ccccc4)cn3)CC2)cc1 was read as PLCg1 inh 1.4, DDE Tn7 FP inh -4.9, PLC-beta3 inh -1.6, DDE Tn6 FP inh -6.4 and KLK7 zymogen act 0.3.
Screening Cc1ccc(CNC(=O)OC(C)(C)C)c(/C=C/S(=O)(=O)NC2CCCC2)c1 returned PLCg1 inh 5.7, DDE Tn7 FP inh -1.2, PLC-beta3 inh -1.0, DDE Tn6 FP inh -1.7 and KLK7 zymogen act -0.4.
For COc1ccc(CN2C[C@]3(C=C4CCCCC4n4c(=O)n(-c5ccccc5)c(=O)n43)N=C2NC(=O)c2ccccc2)c(OC)c1 (some centres not stated) the results were PLCg1 inh -10.0, DDE Tn7 FP inh -2.5, PLC-beta3 inh -12.2, DDE Tn6 FP inh -2.5 and KLK7 zymogen act 0.2.
`O=S1(=O)CCN(Cc2ccc(Cl)cc2)CC1` gave PLCg1 inh 14.2*, NRP1-CendR mod 10.3, DDE Tn7 FP inh -7.3, PLC-beta3 inh 10.3, DDE Tn6 FP inh 0.8, KLK7 zymogen act 0.1, PLCg1 ctr -7.9 and PLCbeta3 conf -3.2.
`O=C(CN1CCc2onc(-c3ccc(-n4cc(C5=CCCCC5)nn4)cc3)c2C1=O)N1CCOCC1` gave PLCg1 inh -1.6, DDE Tn7 FP inh -6.0, PLC-beta3 inh -1.9, DDE Tn6 FP inh -0.5 and KLK7 zymogen act 0.6.
Screening Cc1ccc(C)c(Cn2c(C(C)O)nc3ccccc32)c1 (configuration not stated) returned PLCg1 inh 10.5*, NRP1-CendR mod -1.8, DDE Tn7 FP inh 7.5, PLC-beta3 inh 2.4, DDE Tn6 FP inh 4.1, KLK7 zymogen act 0.8, PLCg1 ctr -1.0 and PLCbeta3 conf 2.8.
CCOC(=O)C1(C(C)(C)CC)CC(CSc2nc3ccccc3[nH]2)OC1=O (configuration not stated) was read as PLCg1 inh 12.5*, NRP1-CendR mod 2.6, DDE Tn7 FP inh -3.3, PLC-beta3 inh 6.1, DDE Tn6 FP inh -6.4, KLK7 zymogen act 0.0, PLCg1 ctr -5.9 and PLCbeta3 conf -6.4.
CCOC(=O)Cc1csc(SCC(=O)Nc2cccc(Cl)c2)n1 was read as PLCg1 inh 14.2*, NRP1-CendR mod 8.2, DDE Tn7 FP inh 6.3, PLC-beta3 inh 2.9, DDE Tn6 FP inh 13.1, KLK7 zymogen act 0.1, PLCg1 ctr -10.7 and PLCbeta3 conf -3.9.
Screening O=C(NCc1ccc(Cl)cc1)O[C@H]1CC[C@@]23CCCN2C(=O)CCC[C@H]3C1 returned PLCg1 inh 1.4, DDE Tn7 FP inh -6.8, PLC-beta3 inh 1.2 and DDE Tn6 FP inh -3.2.
Screening CCOC(=O)c1c(C)[nH]c(C)c1S(=O)(=O)N(C)Cc1ccco1 returned PLCg1 inh 10.5*, NRP1-CendR mod 16.0, DDE Tn7 FP inh -8.4, PLC-beta3 inh -3.0, DDE Tn6 FP inh 1.5, KLK7 zymogen act 0.4, PLCg1 ctr 0.1 and PLCbeta3 conf -4.9.
For CC(C)(C)NC(=O)C[C@H]1C[C@H](C(=O)N2CCCCC2)[C@@]2(CCc3ccccc3)c3[nH]c4ccc(Cl)cc4c3CCN2C1=O the results were PLCg1 inh 11.2*, NRP1-CendR mod -10.3, DDE Tn7 FP inh 1.6, PLC-beta3 inh 11.2*, DDE Tn6 FP inh -3.0, KLK7 zymogen act 0.4, PLCg1 ctr -4.6 and PLCbeta3 conf -1.0.
Screening O=C(NC1CCCCN(Cc2ccc(Cl)cc2)C1=O)c1ccc(F)c(F)c1 (configuration not stated) returned PLCg1 inh 2.0, DDE Tn7 FP inh 2.8, PLC-beta3 inh -2.1, DDE Tn6 FP inh 2.5 and KLK7 zymogen act -0.2.
